Experimental data from ChEMBL document CHEMBL3877306, “Triazole Ureas Act as Diacylglycerol Lipase Inhibitors and Prevent Fasting-Induced Refeeding” (J Med Chem, 2017).
The source made the active and inactive calls. The calls are words filed in the database; no cut-off is given here.

Assays:
[1] = target: T1, Diacylglycerol lipase-alpha (Homo sapiens, UniProt Q9Y4D2); test: Inhibition of HT-01 probe binding to recombinant human DAGLalpha expressed in HEK293T cell membrane proteomes preincubated for 30 mins followed by HT-01 probe addition measured after 30 mins by gel-based competitive activity based protein profiling assay; assay type: cell membranes, HEK-293T
T1 sequence (Q9Y4D2 whole entry): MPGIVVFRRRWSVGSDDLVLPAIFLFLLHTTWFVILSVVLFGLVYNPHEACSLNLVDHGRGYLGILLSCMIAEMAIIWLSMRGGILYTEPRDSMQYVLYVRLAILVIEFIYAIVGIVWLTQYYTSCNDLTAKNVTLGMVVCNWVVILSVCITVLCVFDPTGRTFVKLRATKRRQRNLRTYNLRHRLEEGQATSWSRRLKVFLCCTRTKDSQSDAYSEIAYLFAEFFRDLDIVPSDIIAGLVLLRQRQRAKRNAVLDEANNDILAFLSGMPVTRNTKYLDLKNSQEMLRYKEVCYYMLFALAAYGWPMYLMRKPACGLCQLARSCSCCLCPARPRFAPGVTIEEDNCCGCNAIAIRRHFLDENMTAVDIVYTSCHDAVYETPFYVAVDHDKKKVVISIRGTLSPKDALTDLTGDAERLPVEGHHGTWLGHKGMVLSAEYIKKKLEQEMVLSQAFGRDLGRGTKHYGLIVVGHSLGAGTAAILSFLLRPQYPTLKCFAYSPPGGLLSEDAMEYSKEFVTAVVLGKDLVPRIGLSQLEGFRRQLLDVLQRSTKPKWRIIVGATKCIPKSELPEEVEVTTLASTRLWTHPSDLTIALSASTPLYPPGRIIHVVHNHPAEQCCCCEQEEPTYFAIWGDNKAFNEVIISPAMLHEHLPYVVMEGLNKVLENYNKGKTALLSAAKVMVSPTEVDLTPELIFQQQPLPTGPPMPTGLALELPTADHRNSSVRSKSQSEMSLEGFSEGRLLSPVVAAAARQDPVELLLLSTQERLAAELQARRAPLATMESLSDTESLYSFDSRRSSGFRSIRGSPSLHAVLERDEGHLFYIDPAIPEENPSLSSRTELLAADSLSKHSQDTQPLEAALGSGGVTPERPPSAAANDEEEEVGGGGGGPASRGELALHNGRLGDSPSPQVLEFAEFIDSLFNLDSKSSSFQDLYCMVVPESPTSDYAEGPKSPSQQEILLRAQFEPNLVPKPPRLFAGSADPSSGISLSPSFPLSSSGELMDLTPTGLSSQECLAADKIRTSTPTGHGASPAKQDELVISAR

[2] = target: T2, Diacylglycerol lipase-beta (Homo sapiens) (UniProt Q8NCG7); test: Inhibition of DH379 probe binding to full length recombinant human DAGLbeta expressed in HEK293T cell membranes at 0.1 to 10000 nM after 30 mins by gel-based competitive activity based protein profiling assay; conditions: HEK-293T
T2 sequence (whole entry): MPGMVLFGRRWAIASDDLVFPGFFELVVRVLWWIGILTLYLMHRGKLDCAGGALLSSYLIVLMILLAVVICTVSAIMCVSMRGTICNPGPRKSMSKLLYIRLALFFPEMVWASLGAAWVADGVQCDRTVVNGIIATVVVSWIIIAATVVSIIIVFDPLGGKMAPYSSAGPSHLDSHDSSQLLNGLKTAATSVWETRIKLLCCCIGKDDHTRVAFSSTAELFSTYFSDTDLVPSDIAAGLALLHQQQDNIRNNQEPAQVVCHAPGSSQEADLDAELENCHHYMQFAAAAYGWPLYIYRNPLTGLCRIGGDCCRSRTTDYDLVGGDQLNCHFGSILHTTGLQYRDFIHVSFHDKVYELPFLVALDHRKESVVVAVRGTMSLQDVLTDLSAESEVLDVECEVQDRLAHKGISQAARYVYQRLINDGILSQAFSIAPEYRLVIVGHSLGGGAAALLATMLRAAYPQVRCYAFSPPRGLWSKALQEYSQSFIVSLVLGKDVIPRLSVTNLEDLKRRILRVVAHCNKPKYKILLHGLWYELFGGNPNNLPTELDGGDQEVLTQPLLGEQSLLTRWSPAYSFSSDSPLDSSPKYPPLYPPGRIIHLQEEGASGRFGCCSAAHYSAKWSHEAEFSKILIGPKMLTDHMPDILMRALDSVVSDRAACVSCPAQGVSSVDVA
Method in brief: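 HEK293T cells transiently transfected with full-length human DAGLβ cDNA (PEI:DNA 3:1), harvested at 72h; membrane fraction diluted to 1 mg/mL protein. Inhibitor-treated membranes were labelled with DAGL-tailored probe DH379 (1 μM, 30 min), then run on fluorescent SDS-PAGE. Band intensity was normalised to vehicle (100%), and IC50 was fitted to log(inhibitor) vs normalised response with variable slope; n = 3.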

[3] = target: T1, Diacylglycerol lipase-alpha; test: Inhibition of recombinant human DAGLalpha expressed in HEK293T cell membranes overexpressing MAGL using natural substrate 1-stearoyl-2-arachidonoly-sn-glycerol by fluorescence based assay; set-up: species or system HEK-293T
Method in brief: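 Real-time coupled fluorescence readout of glycerol release from hDAGLα-transfected HEK293T membranes (50 µg/mL final protein) with 100 µM SAG substrate. Added: 5 µg/mL MAGL-overexpressing membranes, 0.0075% (w/v) Triton X-100, 0.2 U/mL each glycerol kinase, glycerol-3-phosphate oxidase and HRP, 0.125 mM ATP, 10 µM Amplifu Red, 5% DMSO. n = 4.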

[4] = target: T1, Diacylglycerol lipase-alpha; test: Inhibition of full length recombinant human DAGLalpha expressed in HEK293T cell membranes using PNP butyrate as substrate by colorimetric assay; set-up: species or system HEK-293T
Method in brief: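 Membranes from HEK293T cells transiently transfected with human DAGLα (PEI transfection, harvested at 72 h), used at 0.05 µg/µL final protein in 50 mM HEPES pH 7.2. Activity was read colorimetrically from para-nitrophenylbutyrate hydrolysis. n = 4, mean ± SEM.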

[5] = target: T3, Monoacylglycerol lipase ABHD6 (Homo sapiens, UniProt Q9BV23); test: Inhibition of human ABHD6 using 2-AG as natural substrate by fluorescence based assay
T3 sequence (Q9BV23 whole entry): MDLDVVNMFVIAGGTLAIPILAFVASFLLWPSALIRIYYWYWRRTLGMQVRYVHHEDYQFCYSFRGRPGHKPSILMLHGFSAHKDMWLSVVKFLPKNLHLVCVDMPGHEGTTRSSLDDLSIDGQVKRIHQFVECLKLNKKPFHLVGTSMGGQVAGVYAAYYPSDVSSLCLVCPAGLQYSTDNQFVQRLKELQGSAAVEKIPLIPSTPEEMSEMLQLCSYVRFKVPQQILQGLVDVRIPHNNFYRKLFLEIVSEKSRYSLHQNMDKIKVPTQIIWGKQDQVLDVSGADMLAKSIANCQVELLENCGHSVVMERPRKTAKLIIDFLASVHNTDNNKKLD
Method in brief: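 Coupled fluorescence assay: 2-AG hydrolysis detected via glycerol kinase, glycerol-3-phosphate oxidase and HRP (0.2 U/mL each), 0.125 mM ATP and 10 µM Amplifu Red. Conditions: 25 µM 2-AG, 0.5% acetonitrile, 5% DMSO, ABHD6 membrane protein 40 µg/mL final. n = 4.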

[6] = target: T4, Diacylglycerol lipase-alpha (Homo sapiens) (UniProt Q9Y4D2); test: Inhibition of DH379 probe binding to full length recombinant human DAGLalpha expressed in HEK293T cell membranes at 0.1 to 10000 nM after 30 mins by gel-based competitive activity based protein profiling assay; conditions: HEK-293T
T4 sequence (whole entry): T1 sequence (Q9Y4D2 whole entry)
Method in brief: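 Membranes from HEK293T cells transiently transfected with human DAGLα were preincubated with inhibitor, then labelled with DAGL-tailored probe DH379 (1 μM, 30 min). Readout was fluorescent SDS gel. Band intensity was normalized to vehicle (100%) and fitted with a variable-slope dose-response curve. n = 3.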

Mus musculus [7] = test: Ex vivo inhibition of FP-TAMRA probe binding to carboxylesterase in mouse liver at 3 to 50 mg/kg, ip after 4 hrs by gel-based competitive activity based protein profiling assay; assay type: functional, organism-based
Mus musculus [8] = test: Reduction in carbohydrate oxidation in 18 hrs fasted C57Bl/6J mouse model of fasting-induced refeeding at 50 mg/kg, ip administered as single dose 30 mins prior to refeeding measured after 20 mins; assay type: functional, organism-based
[9] = target: T5, Monoacylglycerol lipase ABHD6 (Mus musculus, UniProt Q8R2Y0); test: Inhibition of MB064 probe binding to ABHD6 in mouse brain membrane proteome preincubated for 30 mins followed by MB064 probe addition measured after 20 mins by gel-based competitive activity based protein profiling assay; assay type: cell membranes
T5 sequence (Q8R2Y0 whole entry): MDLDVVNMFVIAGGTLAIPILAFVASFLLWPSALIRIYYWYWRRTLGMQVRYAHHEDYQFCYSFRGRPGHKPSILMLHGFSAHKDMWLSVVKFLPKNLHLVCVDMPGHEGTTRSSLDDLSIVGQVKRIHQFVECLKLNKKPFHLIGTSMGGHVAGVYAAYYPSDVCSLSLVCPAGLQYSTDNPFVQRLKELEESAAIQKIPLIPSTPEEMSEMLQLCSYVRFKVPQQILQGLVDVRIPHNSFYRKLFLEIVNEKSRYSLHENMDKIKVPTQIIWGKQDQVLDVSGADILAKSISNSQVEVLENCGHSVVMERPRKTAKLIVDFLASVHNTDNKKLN
Method in brief: (§1)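 Mouse brain membrane proteome (2 mg/mL) preincubated with inhibitor or DMSO vehicle for 30 min at r.t., then labelled with MB064 at 250 nM final for 20 min at r.t. and quenched in Laemmli buffer. Fluorescent bands were quantified against vehicle set to 100%, and IC50 was taken from a variable-slope log(inhibitor) vs normalized response fit. n = 3.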

Mus musculus [10] = test: Increase in fat oxidation in 18 hrs fasted C57Bl/6J mouse model of fasting-induced refeeding at 50 mg/kg, ip administered as single dose 30 mins prior to refeeding measured after 20 mins; assay type: functional, organism-based
Mus musculus [11] = test: Inhibition of fasting-induced refeeding in 18 hrs fasted C57Bl/6J mouse at 50 mg/kg, ip administered as single dose 30 mins prior to refeeding measured up to 4 hrs; assay type: functional, organism-based
Mus musculus [12] = species on record: Mus musculus; test: Selectivity ratio of IC50 for ABHD6 in mouse brain membrane proteome to IC50 for DAGLalpha in mouse brain membrane proteome; assay type: cell membranes
Method in brief: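 Ratio of DAGLα and ABHD6 […] values, both from competitive gel ABPP in mouse brain membrane proteome. Inhibitor was preincubated 30 min at r.t., then MB064 (250 nM final) was added for 20 min. Band intensities were normalized to vehicle and fitted with a variable-slope curve. n = 3.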

Mus musculus [13] = test: Toxicity in 18 hrs fasted C57Bl/6J mouse model of fasting-induced refeeding assessed as effect on locomotor activity at 50 mg/kg, ip administered as single dose 30 mins prior to refeeding measured after 24 hrs; assay type: organism-based; conditions: in vivo
[14] = target: T6, Diacylglycerol lipase-alpha (Mus musculus) (UniProt Q6WQJ1); test: (§2) Inhibition of MB064 probe binding to DAGLalpha in mouse brain membrane proteome preincubated for 30 mins followed by MB064 probe addition measured after 20 mins by gel-based competitive activity based protein profiling assay; assay type: cell membranes; method in brief: as §1
T6 sequence (whole entry): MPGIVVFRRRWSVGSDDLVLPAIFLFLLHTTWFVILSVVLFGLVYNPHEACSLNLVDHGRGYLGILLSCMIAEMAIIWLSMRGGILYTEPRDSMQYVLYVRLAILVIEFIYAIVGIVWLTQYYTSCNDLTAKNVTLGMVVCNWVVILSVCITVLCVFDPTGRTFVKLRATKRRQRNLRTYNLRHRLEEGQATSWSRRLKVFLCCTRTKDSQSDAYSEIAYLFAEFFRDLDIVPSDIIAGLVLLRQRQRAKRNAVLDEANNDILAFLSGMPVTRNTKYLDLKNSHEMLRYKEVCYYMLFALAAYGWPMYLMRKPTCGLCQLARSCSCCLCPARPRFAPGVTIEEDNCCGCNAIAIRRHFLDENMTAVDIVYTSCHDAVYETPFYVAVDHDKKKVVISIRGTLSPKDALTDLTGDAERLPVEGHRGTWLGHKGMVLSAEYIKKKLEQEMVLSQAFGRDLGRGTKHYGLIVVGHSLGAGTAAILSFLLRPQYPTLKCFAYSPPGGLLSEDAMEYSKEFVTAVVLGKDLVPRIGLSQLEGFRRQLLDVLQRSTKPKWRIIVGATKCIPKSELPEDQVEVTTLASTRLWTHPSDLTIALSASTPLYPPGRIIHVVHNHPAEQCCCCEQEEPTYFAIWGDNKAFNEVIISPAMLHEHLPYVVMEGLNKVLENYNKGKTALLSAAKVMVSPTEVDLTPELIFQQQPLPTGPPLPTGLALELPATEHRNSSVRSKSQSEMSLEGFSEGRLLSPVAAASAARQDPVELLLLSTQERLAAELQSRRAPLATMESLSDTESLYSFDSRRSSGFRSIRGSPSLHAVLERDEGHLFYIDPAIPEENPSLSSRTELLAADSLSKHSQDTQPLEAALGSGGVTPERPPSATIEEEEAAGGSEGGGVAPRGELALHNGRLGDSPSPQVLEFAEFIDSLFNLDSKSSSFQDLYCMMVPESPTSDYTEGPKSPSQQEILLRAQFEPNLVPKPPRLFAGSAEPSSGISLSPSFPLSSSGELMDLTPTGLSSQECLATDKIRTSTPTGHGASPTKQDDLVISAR

[15] = target: T7, Diacylglycerol lipase-alpha (Mus musculus, UniProt Q6WQJ1); test: as §2; assay type: cell membranes; method in brief: as §1
T7 sequence (Q6WQJ1 whole entry): T6 sequence (whole entry)

| SMILES | IC50 [1] | inhibition [2] | IC50 [3] | IC50 [4] | IC50 [5] | inhibition [6] | inhibition (Mus musculus [7]) | Activity (Mus musculus [8]) | IC50 [9] | Activity (Mus musculus [10]) | inhibition (Mus musculus [11]) | Ratio IC50 (Mus musculus [12]) | Activity (Mus musculus [13]) | inhibition [14] | IC50 [15] |
| --- | --- | --- | --- | --- | --- | --- | --- | --- | --- | --- | --- | --- | --- | --- | --- |
| O=C(N1CCCCC1Cc1ccccc1)n1cc(-c2ccc(-c3ccccc3)cc2)nn1 (racemic) | 2300 nM | Active | 126 nM | 1.26 to 6.31 nM | 39.8 nM | Active | – | – | – | – | – | – | – | – | – |
| C#CCO[C@@H]1CC[C@H](Cc2ccccc2)N(C(=O)n2ncc(C(O)(c3ccc(F)cc3)c3ccc(F)cc3)n2)C1 | – | – | – | – | 2.51 nM | – | Active | Active | 79.4 nM | Active | Active | 126 | Non-Toxic | Dose-dependent effect | 0.631 nM |
